In ChEMBL document CHEMBL2390875, “Synthesis and pharmacological investigation of new N-hydroxyalkyl-2-aminophenothiazines exhibiting marked MDR inhibitory effect” (Bioorg Med Chem, 2013):
Active and inactive are the calls of the source. No cut-off for these calls is given here.

Columns and labels:
[1] = system: Hepatocyte; assay: Cytotoxicity against Wistar rat primary hepatocytes assessed as change in cell viability at 10 uM after 3 hrs by MTT assay; assay type: cell-based
How it was run: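 Primary hepatocytes from male Wistar rats (200-250 g), cultured as a monolayer, exposed 3 h to compound or vehicle (control), washed, then incubated with 1 mg/mL MTT for 2 h. Cells lysed in DMSO and absorbance read at 570 nm. Viability expressed as % of control.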

[2] = system: Hepatocyte; assay: Inhibition of p-gp in Wistar rat primary hepatocytes assessed as inhibition of rhodamine 123 efflux at 10 uM after 3 hrs; assay type: cell-based
How it was run: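 Collagenase-perfused male Wistar rat hepatocytes plated on collagen and cultured 4 days in supplemented Williams Medium E. Cells preloaded 30 min with 5 µM RH123, then exposed 3 h to compound or 0.1% DMSO vehicle. Cells washed with ice-cold HBSS and lysed in 0.5% Triton X100. Intracellular RH123 read by fluorescence at 519/538 nm. Mean ± SD from three isolations, four wells per condition, Student's t-test.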

| Structure (SMILES) | Activity [1] | inhibition [2] |
| --- | --- | --- |
| COc1ccc(-n2nnc(CCC(O)CN3c4ccccc4Sc4ccc(NCCN5CCOCC5)cc43)n2)cc1 (stereo not drawn) | Non-toxic |  |
| COc1ccc(-n2nnc(CCC(O)CN3c4ccccc4[S+]([O-])c4ccc(N5CCOCC5)cc43)n2)cc1 (stereo not drawn) | Non-toxic | Active |
| COc1ccc(-n2nnc(CCC(O)CN3c4ccccc4S(=O)(=O)c4ccc(N5CCOCC5)cc43)n2)cc1 (stereo not drawn) | Non-toxic | Active |
| COc1ccc(-n2nnc(/C=C\C=C\N3c4ccccc4Sc4ccc(Cl)cc43)n2)cc1 |  | Active |
| COc1ccc(-n2nnc(CCC(O)CN3c4ccccc4Sc4ccc(C(F)(F)F)cc43)n2)cc1 (stereo not drawn) |  | Active |
| COc1ccc(-n2nnc(CCC(O)CN3c4ccccc4Sc4ccc(NC(C)=O)cc43)n2)cc1 (stereo not drawn) |  | Active |
| COc1ccc(-n2nnc(CCC(O)CN3c4ccccc4Sc4ccccc43)n2)cc1 (stereo not drawn) |  | Active |
| CCN(CC)c1ccc2c(c1)N(CC(O)CCc1nnn(-c3ccc(OC)cc3)n1)c1ccccc1S2 (racemic) | Non-toxic | Active |
| COc1ccc(-n2nnc(CCC(O)CN3c4ccccc4Sc4ccc(N5CCOCC5)cc43)n2)cc1 (racemic) [listing 1 of 2 here] | Non-toxic |  |
| COc1ccc(-n2nnc(CCC(O)CN3c4ccccc4Sc4ccc(N5CCN(C)CC5)cc43)n2)cc1 (racemic) |  | Active |
| COc1ccc(-n2nnc(CCC(O)CN3c4ccccc4Sc4ccc(N5CCOCC5)cc43)n2)cc1 (racemic) [listing 2 of 2 here] |  | Active |
| COc1ccc(-n2nnc(CCC(O)CN3c4ccccc4Sc4ccc(N5CCN(C)CC5)cc43)n2)cc1 (single isomer, unassigned; (+)) |  | Active |
| COc1ccc(-n2nnc(CCC(O)CN3c4ccccc4Sc4ccc(N5CCN(C)CC5)cc43)n2)cc1 (single isomer, unassigned; (-)) |  | Active |
| COc1ccc(-n2nnc(CCC(O)CN3c4ccccc4Sc4ccc(N5CCOCC5)cc43)n2)cc1 (single isomer, unassigned; (-)) |  | Active |
| COc1ccc(-n2nnc(CCC(O)CN3c4ccccc4Sc4ccc(N5CCOCC5)cc43)n2)cc1 (stereo in doubt; (+)-3h) |  | Active |
